# Laboratory results from ChEMBL document CHEMBL2346603, “Discovery of potent dipeptidyl peptidase IV inhibitors through pharmacophore hybridization and hit-to-lead optimization” (Bioorg Med Chem, 2013).
# Activity calls are given as the source filed them. No cut-off for these calls is given here.
# Tests used:
# [1] = Oral bioavailability in Sprague-Dawley rat at 30 mg/kg by LC-MS/MS analysis; format: ADME, organism-based; conditions: in vivo
# Outline: (§1)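 Adult male SD rats (n = 4/group) got a single dose of compound in distilled water, orally or by injection. Blood (100–200 µL) was drawn from the orbit at 11 time points over 24 h. Blood drug levels were measured by LC–MS/MS.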
# [2] = Half life in Sprague-Dawley rat blood at 30 mg/kg, po by LC-MS/MS analysis; format: ADME, organism-based; design: dose 30 mg/kg, route oral; conditions: whole blood; outline: as §1
# [3] = Mean residence time (0 to infinity) in Sprague-Dawley rat blood at 30 mg/kg, po by LC-MS/MS analysis; format: ADME, organism-based; design: dose 30 mg/kg, route oral; conditions: whole blood; outline: as §1
# [4] = Apparent volume of distribution in Sprague-Dawley rat blood at 10 mg/kg, iv by LC-MS/MS analysis; format: ADME, organism-based; design: dose 10 mg/kg, route intravenous; conditions: whole blood, read-out: Vz; outline: as §1
# [5] = Inhibition of CYP3A (unknown origin) up to 30 uM; format: ADME; conditions: human
# [6] = AUC (0 to infinity) in Sprague-Dawley rat blood at 30 mg/kg, po by LC-MS/MS analysis; format: ADME, organism-based; design: time infinity, dose 30 mg/kg, route oral; conditions: whole blood; outline: as §1
# [7] = Apparent clearance in Sprague-Dawley rat blood at 10 mg/kg, iv by LC-MS/MS analysis; format: ADME, organism-based; design: dose 10 mg/kg, route intravenous; conditions: whole blood, read-out: CL(app) (converted); outline: as §1
# [8] = biological target: Dipeptidyl peptidase 8 (Homo sapiens) (UniProt Q6V1X1); assay: Inhibition of DPP8 (unknown origin) up to 10 uM
# Sequence of Dipeptidyl peptidase 8 (Homo sapiens) (Q6V1X1 whole entry, looked up): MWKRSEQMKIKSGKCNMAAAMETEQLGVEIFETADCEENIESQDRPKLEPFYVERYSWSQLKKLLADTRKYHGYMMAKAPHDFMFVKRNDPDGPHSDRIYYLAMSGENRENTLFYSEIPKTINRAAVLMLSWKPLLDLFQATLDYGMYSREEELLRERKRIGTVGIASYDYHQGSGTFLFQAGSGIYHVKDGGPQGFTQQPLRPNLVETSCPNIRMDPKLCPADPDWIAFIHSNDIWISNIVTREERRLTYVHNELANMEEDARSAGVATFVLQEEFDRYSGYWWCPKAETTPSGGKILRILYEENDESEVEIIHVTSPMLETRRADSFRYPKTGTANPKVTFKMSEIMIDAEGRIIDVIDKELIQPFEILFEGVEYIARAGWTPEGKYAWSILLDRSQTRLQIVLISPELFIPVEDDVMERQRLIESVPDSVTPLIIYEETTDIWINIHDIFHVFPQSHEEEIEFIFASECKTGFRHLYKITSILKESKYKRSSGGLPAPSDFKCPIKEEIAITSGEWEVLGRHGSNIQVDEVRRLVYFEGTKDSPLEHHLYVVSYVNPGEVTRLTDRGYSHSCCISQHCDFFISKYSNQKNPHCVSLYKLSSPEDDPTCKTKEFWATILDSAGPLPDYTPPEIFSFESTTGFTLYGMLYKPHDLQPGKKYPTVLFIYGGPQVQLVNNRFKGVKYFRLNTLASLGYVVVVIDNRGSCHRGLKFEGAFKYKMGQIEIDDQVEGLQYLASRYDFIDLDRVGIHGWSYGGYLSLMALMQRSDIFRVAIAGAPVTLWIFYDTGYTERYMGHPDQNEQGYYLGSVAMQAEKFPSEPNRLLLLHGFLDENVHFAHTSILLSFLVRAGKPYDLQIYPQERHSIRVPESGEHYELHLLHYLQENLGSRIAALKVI
# Outline: (§2)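 Compounds were serially diluted from DMSO into 20 mM Tris pH 7.4, 20 mM KCl, 0.1 mg/mL BSA. Enzyme was pre-incubated with compound for 10 min at ambient temperature. Reaction was started with Gly-Pro-AMC (10 µM final). Fluorescence (ex 400/em 505 nm) was read kinetically for 5–10 min or at a 10 min endpoint.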
# [9] = biological target: Dipeptidyl peptidase 9 (Homo sapiens) (UniProt Q86TI2); assay: Inhibition of DPP9 (unknown origin) up to 10 uM; outline: as §2
# Sequence of Dipeptidyl peptidase 9 (Homo sapiens) (Q86TI2 2-863 limits assumed): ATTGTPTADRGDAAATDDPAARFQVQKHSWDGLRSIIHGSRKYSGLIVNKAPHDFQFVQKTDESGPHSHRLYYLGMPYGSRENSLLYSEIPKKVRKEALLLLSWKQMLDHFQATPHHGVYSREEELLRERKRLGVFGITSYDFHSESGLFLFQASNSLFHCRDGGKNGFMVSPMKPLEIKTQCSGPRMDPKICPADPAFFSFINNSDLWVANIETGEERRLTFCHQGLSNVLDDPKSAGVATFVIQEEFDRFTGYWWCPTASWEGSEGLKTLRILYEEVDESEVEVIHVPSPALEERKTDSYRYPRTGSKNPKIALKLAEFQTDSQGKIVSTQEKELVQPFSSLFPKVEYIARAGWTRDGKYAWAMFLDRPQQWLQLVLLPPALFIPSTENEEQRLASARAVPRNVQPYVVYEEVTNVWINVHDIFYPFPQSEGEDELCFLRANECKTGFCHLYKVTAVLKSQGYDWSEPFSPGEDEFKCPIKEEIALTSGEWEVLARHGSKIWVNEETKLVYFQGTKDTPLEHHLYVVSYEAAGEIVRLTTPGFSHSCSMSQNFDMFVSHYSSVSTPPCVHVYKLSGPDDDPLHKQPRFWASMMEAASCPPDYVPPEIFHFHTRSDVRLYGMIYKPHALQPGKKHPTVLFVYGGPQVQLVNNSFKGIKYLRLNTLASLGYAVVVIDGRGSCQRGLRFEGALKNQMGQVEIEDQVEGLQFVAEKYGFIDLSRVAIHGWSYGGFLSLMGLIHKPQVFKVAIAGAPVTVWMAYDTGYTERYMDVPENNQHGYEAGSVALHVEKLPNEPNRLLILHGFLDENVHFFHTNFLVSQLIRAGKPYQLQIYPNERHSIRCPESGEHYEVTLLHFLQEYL
bioavailability [1],half-life [2],MRT inf [3],Vd [4],inhibition (INH) [5],AUC(0-inf) [6],clearance [7],inhibition [8],inhibition [9],SMILES
41%,2 h,,,,,,,,N#Cc1ccccc1Cn1c(N2CCC[C@@H](N)C2)nc2c(Br)c[nH]c2c1=O
82.9%,4.9 h,8.3 h,4 L/kg,Not Active,25300 ng·h/mL,16.7 mL/min/kg,inactive,inactive,CC#CCn1c(N2CCC[C@@H](N)C2)nc2ccn(Cc3nc(C)c4ccccc4n3)c2c1=O
